≈ marks a conversion by molar mass, not a printed value.
Key:
Format in all cases: functional
HEL [1] = experiment: Minimum inhibitory concentration required for antiviral activity to reduce Varicella Zoster virus (VZV) (Oka) induced cytopathicity in human embryonic lung cells (HEL)
HeLa = experiment: Minimum inhibitory concentration to reduce cytopathicity by 50% in morphology of human carcinoma cells (HeLa)
How it was run: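 Cytotoxicity endpoint is the minimum compound concentration that causes a microscopically detectable alteration of normal host cell morphology.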

MDCK [2] = experiment: Minimum inhibitory concentration required for antiviral activity to reduce Influenza A virus (Ishikawa) induced cytopathicity in Madin-Darby canine kidney cells (MDCK); settings: Canis lupus familiaris
How it was run: (§1)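 Endpoint is the compound concentration that reduces virus-induced cytopathicity in the host cell monolayer by 50%.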

MDCK [3] = experiment: Minimum inhibitory concentration to reduce cytopathicity by 50% in morphology of Madin-Darby canine kidney cells (MDCK); settings: Canis lupus familiaris
[4] = tested on: Vesicular stomatitis virus; experiment: Minimum inhibitory concentration required for antiviral activity to reduce Vesicular stomatitis virus (VSV) induced cytopathicity in human embryonic skin-muscle cells (ESM); how it was run: as §1
[5] = tested on: Respiratory syncytial virus; experiment: Minimum inhibitory concentration required for antiviral activity to reduce Respiratory syncytial virus (RSV) (Long) induced cytopathicity in human carcinoma cells (HeLa); how it was run: as §1
HEL [6] = experiment: Minimum inhibitory concentration required for antiviral activity to reduce TK Varicella Zoster virus (VZV) (07/1) induced cytopathicity in human embryonic lung cells (HEL)
HEL [7] = experiment: Minimum inhibitory concentration to reduce cytopathicity by 50% in proliferation of human embryonic lung cells (HEL)
How it was run: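 Host cell toxicity is read as the compound concentration that reduces HEL cell proliferation by 50%.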

Vaccinia virus = experiment: Minimum inhibitory concentration required for antiviral activity to reduce Vaccinia virus (VV) induced cytopathicity in human embryonic skin-muscle cells (ESM); settings: Orthopoxvirus vaccinia; how it was run: as §1
Human alphaherpesvirus 1 = experiment: Minimum inhibitory concentration required for antiviral activity to reduce TK-HSV-1 (B2006) induced cytopathicity in human embryonic skin-muscle cells (ESM); how it was run: as §1
HEL [8] = experiment: Minimum inhibitory concentration required for antiviral activity to reduce Cytomegalovirus (CMV) (AD-169) induced cytopathicity in human embryonic lung cells (HEL); how it was run: as §1
ESM = experiment: Minimum inhibitory concentration to reduce cytopathicity by 50% in morphology of human embryonic skin-muscle cells (ESM)
HEL [9] = experiment: Minimum inhibitory concentration required for antiviral activity to reduce Cytomegalovirus (CMV) (Davis) induced cytopathicity in human embryonic lung cells (HEL); how it was run: as §1
MDCK [10] = experiment: Minimum inhibitory concentration required for antiviral activity to reduce influenza B virus (Singapore) induced cytopathicity in Madin-Darby canine kidney cells (MDCK); settings: Canis lupus familiaris; how it was run: as §1

Row | SMILES | MIC (HEL [1]) [µg/mL] | MIC (HeLa) [µg/mL] | MIC (MDCK [2]) [µg/mL] | MIC (MDCK [3]) [µg/mL] | MIC [4] [µg/mL] | MIC [5] [µg/mL] | MIC (HEL [6]) [µg/mL] | MIC (HEL [7]) [µg/mL] | MIC (Vaccinia virus) [µg/mL] | MIC (Human alphaherpesvirus 1) [µg/mL] | MIC (HEL [8]) [µg/mL] | MIC (ESM) [µg/mL] | MIC (HEL [9]) [µg/mL] | MIC (MDCK [10]) [µg/mL]
1 | C/C=C\c1nc2c(N)ncnc2n1[C@H]1C[C@H](O)[C@@H](CO)O1 | > 50 | > 200 | > 200 | > 200 | > 100 | > 200 | > 50 | > 50 | > 100 | > 100 | > 50 | ≥ 100 | > 50 | > 200
2 | CCc1nc2c(N)ncnc2n1[C@H]1C[C@H](O)[C@@H](CO)O1 | > 100 | > 200 | > 200 | > 200 | > 400 | > 200 | 55 (≈ 197 µM) | > 200 | > 400 | 300 (≈ 1070 µM) | 70 (≈ 251 µM) | > 400 | 70 (≈ 251 µM) | > 200
3 | CCCCCc1nc2c(N)ncnc2n1[C@H]1C[C@H](O)[C@@H](CO)O1 | 20 (≈ 62.2 µM) | 100 (≈ 311 µM) | > 100 | 100 (≈ 311 µM) | 70 (≈ 218 µM) | > 100 | 20 (≈ 62.2 µM) | 30 (≈ 93.3 µM) | 150 (≈ 467 µM) | > 100 | 10 (≈ 31.1 µM) | > 200 | 10 (≈ 31.1 µM) | > 100
4 | CCCCCCCc1nc2c(N)ncnc2n1[C@H]1C[C@H](O)[C@@H](CO)O1 | 10 (≈ 28.6 µM) | 100 (≈ 286 µM) | 20 (≈ 57.2 µM) | 100 (≈ 286 µM) | > 40 | 20 (≈ 57.2 µM) | 6 (≈ 17.2 µM) | 13 (≈ 37.2 µM) | 20 (≈ 57.2 µM) | > 40 | 4 (≈ 11.4 µM) | > 100 | 4 (≈ 11.4 µM) | > 100
5 | CCC/C=C\c1nc2c(N)ncnc2n1[C@H]1C[C@H](O)[C@@H](CO)O1 | > 50 | > 200 | > 200 | > 200 | > 100 | 100 (≈ 313 µM) | > 50 | 40 (≈ 125 µM) | > 100 | > 100 | > 50 | ≥ 200 | > 50 | > 200
6 | O=c1[nH]c(=O)n([C@H]2C[C@H](O)[C@@H](CO)O2)cc1/C=C/Br [BRIVUDINE] | 0.004 (≈ 0.012 µM) | – | – | – | > 400 | – | > 10 | > 200 | 2 (≈ 6 µM) | > 200 | 70 (≈ 210 µM) | > 400 | 70 (≈ 210 µM) | –
7 | CCCC#Cc1nc2c(N)ncnc2n1[C@H]1C[C@H](O)[C@@H](CO)O1 | 40 (≈ 126 µM) | 100 (≈ 315 µM) | 30 (≈ 94.5 µM) | 100 (≈ 315 µM) | 70 (≈ 221 µM) | > 100 | 20 (≈ 63 µM) | 10 (≈ 31.5 µM) | 150 (≈ 473 µM) | 100 (≈ 315 µM) | 10 (≈ 31.5 µM) | 400 (≈ 1260 µM) | 10 (≈ 31.5 µM) | > 100
8 | NC(=O)c1ncn([C@@H]2O[C@H](CO)[C@@H](O)[C@H]2O)n1 [RIBAVIRIN] | – | – | – | – | > 400 | – | – | – | 70 (≈ 287 µM) | > 300 | – | > 400 | – | –
9 | CCCCC/C=C\c1nc2c(N)ncnc2n1[C@H]1C[C@H](O)[C@@H](CO)O1 | 15 (≈ 43.2 µM) | 100 (≈ 288 µM) | 12 (≈ 34.5 µM) | 100 (≈ 288 µM) | > 40 | 14 (≈ 40.3 µM) | 10 (≈ 28.8 µM) | 20 (≈ 57.6 µM) | 20 (≈ 57.6 µM) | > 40 | 30 (≈ 86.4 µM) | > 100 | 20 (≈ 57.6 µM) | > 100
10 | CCCc1nc2c(N)ncnc2n1[C@H]1C[C@H](O)[C@@H](CO)O1 | 20 (≈ 68.2 µM) | > 200 | > 200 | > 200 | 400 (≈ 1360 µM) | > 200 | 7 (≈ 23.9 µM) | 170 (≈ 580 µM) | 70 (≈ 239 µM) | > 300 | 20 (≈ 68.2 µM) | > 400 | 20 (≈ 68.2 µM) | > 200
11 | Nc1ncnc2c1ncn2[C@H]1C[C@H](O)[C@@H](CO)O1 [DEOXYADENOSINE] | > 100 | 200 (≈ 796 µM) | > 200 | > 200 | > 400 | 20 (≈ 79.6 µM) | > 100 | – | > 400 | > 400 | > 100 | > 400 | > 100 | > 200
12 | Nc1nc2c(ncn2COCCO)c(=O)[nH]1 [ACYCLOVIR] | – | – | – | – | > 400 | – | – | > 200 | > 400 | 100 (≈ 444 µM) | 35 (≈ 155 µM) | > 400 | 50 (≈ 222 µM) | –
13 | CC#Cc1nc2c(N)ncnc2n1[C@H]1C[C@H](O)[C@@H](CO)O1 | 40 (≈ 138 µM) | > 200 | > 200 | > 200 | 150 (≈ 519 µM) | > 200 | 40 (≈ 138 µM) | 40 (≈ 138 µM) | 300 (≈ 1040 µM) | 150 (≈ 519 µM) | 20 (≈ 69.1 µM) | > 400 | 20 (≈ 69.1 µM) | > 200
14 | CCCCCC#Cc1nc2c(N)ncnc2n1[C@H]1C[C@H](O)[C@@H](CO)O1 | 15 (≈ 43.4 µM) | 100 (≈ 290 µM) | > 100 | 100 (≈ 290 µM) | 20 (≈ 57.9 µM) | 30 (≈ 86.9 µM) | 8 (≈ 23.2 µM) | 6 (≈ 17.4 µM) | 7 (≈ 20.3 µM) | > 100 | 2 (≈ 5.79 µM) | > 200 | 7 (≈ 20.3 µM) | 100 (≈ 290 µM)
15 | C#Cc1nc2c(N)ncnc2n1[C@H]1C[C@H](O)[C@@H](CO)O1 | 7 (≈ 25.4 µM) | 4 (≈ 14.5 µM) | > 20 | 20 (≈ 72.7 µM) | > 4 | > 4 | 4 (≈ 14.5 µM) | 2 (≈ 7.27 µM) | > 4 | > 4 | 2 (≈ 7.27 µM) | 10 (≈ 36.3 µM) | 4 (≈ 14.5 µM) | > 20

From ChEMBL document CHEMBL1127647, “Synthesis and antiviral activities of 8-alkynyl-, 8-alkenyl-, and 8-alkyl-2'-deoxyadenosine analogues” (1994)
